Data as given in ChEMBL document CHEMBL4765234 (J Med Chem, 2016).
One block for each molecule: values may come before it.

Legend:
[1] = Drug metabolism in rat hepatocytes assessed as O-dealkylation by measuring 4-((2,3-dihydrospiro[indene-1,4'-piperidine]-1'-yl)methyl)benzoic acid metabolite formation by LC-MS/MS analysis; assay type: ADME, cell-based, Hepatocyte
[2] = Clearance in rat plasma at 10 mg/kg, po or 3 mg/kg, iv by LC/MS/MS analysis; assay type: ADME, organism-based
Procedure, shortened: (§1)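 Dosing was oral and intravenous in mice, rats or beagle dogs. Blood was drawn at set time points into EDTA and processed to plasma. Plasma was assayed by LC/MS/MS. Clearance, Cmax and terminal half-life were derived by noncompartmental analysis.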

[3] = Half-life in dog at 5 mg/kg, po or 1 mg/kg, iv by LC/MS/MS analysis; assay type: ADME, organism-based, Canis lupus familiaris; conditions: in vivo
Procedure, shortened: (§2)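 Mice, rats and beagle dogs dosed; blood drawn at set times into EDTA, processed to plasma and assayed by LC/MS/MS. Parameters (clearance, Vdss, terminal half-life, Cmax, Tmax, oral bioavailability) derived by noncompartmental analysis.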

[4] = Tmax in dog at 5 mg/kg, po or 1 mg/kg, iv by LC/MS/MS analysis; assay type: ADME, organism-based, Canis lupus familiaris; conditions: in vivo; procedure, shortened: as §2
[5] = Volume of distribution at steady state in rat at 10 mg/kg, po or 3 mg/kg, iv by LC/MS/MS analysis; assay type: ADME, organism-based; conditions: in vivo, read-out: Vdss; procedure, shortened: as §2
[6] = Drug metabolism in dog plasma assessed as O-dealkylation metabolite formation by LC-MS/MS analysis; assay type: ADME, cell-free, Canis lupus familiaris
[7] = Clearance in mouse plasma at 10 mg/kg, po or 1 mg/kg, iv by LC/MS/MS analysis; assay type: ADME, organism-based; procedure, shortened: as §1
[8] = Drug metabolism in mouse hepatocytes assessed as O-dealkylation by measuring 4-((2,3-dihydrospiro[indene-1,4'-piperidine]-1'-yl)methyl)benzoic acid metabolite formation by LC-MS/MS analysis; assay type: ADME, cell-based, Hepatocyte
[9] = Drug metabolism in dog hepatocytes assessed as O-dealkylation by measuring 4-((2,3-dihydrospiro[indene-1,4'-piperidine]-1'-yl)methyl)benzoic acid metabolite formation by LC-MS/MS analysis; assay type: ADME, cell-based, Canis lupus familiaris, Hepatocyte
[10] = Volume of distribution at steady state in dog at 5 mg/kg, po or 1 mg/kg, iv by LC/MS/MS analysis; assay type: ADME, organism-based, Canis lupus familiaris; conditions: in vivo, read-out: Vdss; procedure, shortened: as §2
[11] = Oral bioavailability in mouse at 10 mg/kg by LC/MS/MS analysis; assay type: ADME, organism-based; conditions: in vivo; procedure, shortened: as §2
[12] = Elimination half-life in dog plasma at 5 mg/kg, po or 1 mg/kg, iv by LC/MS/MS analysis; assay type: ADME, organism-based, Canis lupus familiaris; procedure, shortened: as §1
[13] = Tmax in mouse at 10 mg/kg, po or 1 mg/kg, iv by LC/MS/MS analysis; assay type: ADME, organism-based; conditions: in vivo; procedure, shortened: as §2
[14] = Tmax in rat at 10 mg/kg, po or 3 mg/kg, iv by LC/MS/MS analysis; assay type: ADME, organism-based; conditions: in vivo; procedure, shortened: as §2
[15] = Clearance in dog plasma at 5 mg/kg, po or 1 mg/kg, iv by LC/MS/MS analysis; assay type: ADME, organism-based, Canis lupus familiaris; procedure, shortened: as §1
[16] = Apparent clearance in type 2 diabetic mellitus human at 270 mg, po administered as single dose; assay type: ADME, organism-based; conditions: in vivo
Procedure, shortened: (§3)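 Type 2 diabetic subjects each received a single oral dose. Plasma drug levels were followed over time. Parameters were derived by noncompartmental analysis and reported as geometric means with CV%. CL/F is apparent total clearance and Vz/F is apparent terminal-phase volume.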

[17] = AUC in hyperglycemic Balb/c mouse plasma at 5 mg/kg measured upto 60 mins; assay type: ADME, organism-based; set-up: dose 5 mg/kg, time <=60
[18] = Apparent clearance in type 2 diabetic mellitus human at 540 mg, po administered as single dose; assay type: ADME, organism-based; conditions: in vivo; procedure, shortened: as §3
[19] = Drug metabolism in rat hepatocytes assessed as demethylation by LC-MS/MS analysis; assay type: ADME, cell-based, Hepatocyte
[20] = Cmax in type 2 diabetic mellitus human at 540 mg, po administered as single dose; assay type: ADME, organism-based; set-up: route oral, dose 540 mg; conditions: in vivo; procedure, shortened: as §3
[21] = Apparent volume of distribution in type 2 diabetic mellitus human at 1080 mg, po administered as single dose; assay type: ADME, organism-based; conditions: in vivo, read-out: Vz/F; procedure, shortened: as §3
[22] = Drug metabolism in mouse hepatocytes assessed as demethylation by LC-MS/MS analysis; assay type: ADME, cell-based, Hepatocyte
[23] = Tmax in type 2 diabetic mellitus human at 1080 mg, po administered as single dose; assay type: ADME, organism-based; conditions: in vivo
Procedure, shortened: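 Single oral dose given to type 2 diabetic subjects; plasma drug levels followed over time. Cmax, Tmax, terminal half-life, AUC(0−∞), CL/F and Vz/F obtained by noncompartmental analysis and reported as geometric means with CV%.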

[24] = Apparent clearance in type 2 diabetic mellitus human at 1080 mg, po administered as single dose; assay type: ADME, organism-based; conditions: in vivo; procedure, shortened: as §3
[25] = Drug metabolism in rat hepatocytes assessed as oxidation by LC-MS/MS analysis; assay type: ADME, cell-based, Hepatocyte
[26] = Drug metabolism in dog hepatocytes assessed as oxidation by LC-MS/MS analysis; assay type: ADME, cell-based, Canis lupus familiaris, Hepatocyte
[27] = Drug metabolism in mouse hepatocytes assessed as N-dealkylation by LC-MS/MS analysis; assay type: ADME, cell-based, Hepatocyte
[28] = Drug distribution in C57BL/6 mouse spleen at 3 microg/kg, iv administered as single dose observed at 20 to 40 mins by LC-MS/MS analysis; assay type: ADME, organism-based; conditions: in vivo, 0.003 mg/kg, time 20-40 min, dose 3 µg/kg
Procedure, shortened: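 Tracer microdose study in fed male C57BL/6 mice: single 3 μg/kg IV dose in 25% HP-BCD. Mice were killed by cervical dislocation, and spleen, ascending colon, skeletal muscle and plasma were sampled at 20 and 40 min.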

[29] = AUC in hyperglycemic Balb/c mouse plasma at 3.67 mg/kg measured upto 60 mins; assay type: ADME, organism-based; set-up: dose 3.67 mg/kg, time <=60

Structure (SMILES): CC#C[C@@H](CC(=O)O)c1ccc(OCc2ccc(CN3CCC4(C=Cc5ccccc54)CC3)cc2)cc1 [LY2881835]
- Drug metabolism [1]: Metabolite_Detected
- clearance [2]: 11.6 mL/min/kg
- half-life [3]: 5.05 h
- Tmax [4]: 3 h
- Vd [5]: 0.4 L/kg
- Drug metabolism [6]: Metabolite_Detected
- clearance [7]: 20.4 mL/min/kg
- Drug metabolism [8]: Metabolite_Detected
- Drug metabolism [9]: Metabolite_Detected
- Vd [10]: 0.8 L/kg
- bioavailability [11]: 64%
- half-life [12]: 5.05 h
- Tmax [13]: 0.5 h
- Tmax [14]: 0.25 h
- clearance [15]: 4.9 mL/min/kg

- CL/F [16]: 232 mL/min
- AUC at 1 h [17]: 4930 ng·h/mL
- CL/F [18]: 217 mL/min
- Drug metabolism [19]: Metabolite_Detected
- Cmax [20]: 3780 ng/mL
- Vd/F [21]: 358 L
- Drug metabolism [22]: Metabolite_Detected
- Tmax [23]: 4 h
- CL/F [24]: 185 mL/min
Structure (SMILES): CC#C[C@@H](CC(=O)O)c1ccc(OCc2ccc(CN3CCCc4cccc(OC)c43)s2)cc1

Structure (SMILES): CC#C[C@@H](CC(=O)O)c1ccc(OCc2ccc(CN3CCC4(CCc5ccccc54)CC3)s2)cc1
- Drug metabolism [25]: Metabolite_Detected
- Drug metabolism [26]: Metabolite_Detected
- Drug metabolism [27]: Metabolite_Detected

Structure (SMILES): CC#C[C@@H](CC(=O)O)c1ccc(OCc2ccc(CN3CCC4(C=Cc5ccccc54)CC3)s2)cc1
- Drug uptake [28]: Active
- AUC at 1 h [29]: 1060 ng·h/mL
